Results on four compounds are retold here after ChEMBL document CHEMBL4130626, “α-Arylidene Diacylglycerol-Lactones (DAG-Lactones) as Selective Ras Guanine-Releasing Protein 3 (RasGRP3) Ligands” (J Med Chem, 2018).

Structures are written as SMILES.

The species named for test [1] is Homo sapiens. The test is described as follows: Selectivity ratio of EC50 for PKCdelta (unknown origin) expressed in HEK293 cells harboring GFP-tagged RasGRP3 to EC50 for GFP-tagged RasGRP3 (unknown origin) expressed in HEK293 cells. The test is classed as cell-based. The method, boiled down: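 One EC50 comes from PKCδ S299 phosphorylation on immunoblot, the other from Ras-GTP pulled down on Raf1-RBD. Both signals normalised to 1000 nM PMA. EC50s above 10 µM are extrapolated.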

Test [2] addresses Protein kinase C delta type (Homo sapiens, UniProt Q05655). The test is described as follows: Activation of PKCdelta (unknown origin) expressed in HEK293 cells harboring GFP-tagged RasGRP3 assessed as phosphorylation at ser299 residues after 30 mins by immunoblot method. It is filed as cell-based. An outline of the steps:
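Cells are GFP-RasGRP3-transfected HEK293, grown in EMEM + 10% FBS. Exposed 30 min at 37 °C, 5% CO2, to half-log concentrations up to 10 µM, 1000 nM PMA or DMSO. Lysed in RIPA with protease and phosphatase inhibitors. 50 µg protein run on 10% SDS-PAGE and blotted for phospho-PKCδ S299; anti-GFP used as loading control. Signal normalised to 1000 nM PMA. EC50 is the mean of n = 3.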

For test [3], the target named is T1, Ras guanyl-releasing protein 3 (Homo sapiens, UniProt Q8IV61).
T1 sequence (Q8IV61 whole entry): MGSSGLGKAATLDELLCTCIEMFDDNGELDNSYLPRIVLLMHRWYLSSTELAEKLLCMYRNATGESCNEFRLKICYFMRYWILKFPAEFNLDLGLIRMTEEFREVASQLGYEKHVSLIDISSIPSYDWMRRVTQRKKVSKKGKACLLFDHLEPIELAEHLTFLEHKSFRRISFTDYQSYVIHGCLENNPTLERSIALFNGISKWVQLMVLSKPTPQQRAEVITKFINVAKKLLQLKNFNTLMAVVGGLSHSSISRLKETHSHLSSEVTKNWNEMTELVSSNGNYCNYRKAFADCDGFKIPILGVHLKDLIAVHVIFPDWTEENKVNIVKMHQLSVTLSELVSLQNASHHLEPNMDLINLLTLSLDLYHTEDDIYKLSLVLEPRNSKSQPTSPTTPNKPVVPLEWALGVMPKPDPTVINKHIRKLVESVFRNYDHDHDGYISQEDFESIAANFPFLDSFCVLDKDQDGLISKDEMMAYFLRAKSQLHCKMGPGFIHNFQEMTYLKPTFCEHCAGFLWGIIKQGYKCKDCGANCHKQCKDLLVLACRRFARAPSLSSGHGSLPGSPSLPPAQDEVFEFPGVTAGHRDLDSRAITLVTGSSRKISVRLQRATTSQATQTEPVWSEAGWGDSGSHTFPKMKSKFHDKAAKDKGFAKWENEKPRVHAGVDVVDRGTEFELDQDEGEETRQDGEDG
The test is described as follows: Activation of GFP-tagged RasGRP3 (unknown origin) expressed in HEK293 cells after 30 mins by immunoblot method. The test is classed as cell-based. An outline of the steps: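 HEK293 cells grown in EMEM + 10% FBS, transfected after 48 h with GFP-RasGRP3 (Lipofectamine Plus). Treated 30 min at 37 °C, 5% CO2, with half-log increasing concentrations up to 10 µM, 1000 nM PMA or DMSO. Active Ras pulled down from lysates on Raf1-RBD agarose (60 min, 4 °C), immunoblotted with anti-Pan-Ras. Band intensity normalised to 1000 nM PMA. EC50 is the mean of n = 3.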
In general terms: In western blotting, separated proteins are transferred to a membrane and probed.

The species named for test [4] is Homo sapiens. The experiment in a line: Selectivity ratio of Ki for GST-tagged PKCalpha C1 domain to Ki for human RasGRP3 overexpressed in HEK-293 cells.
For test [5], the target named is T2, Protein kinase C epsilon type (Homo sapiens, UniProt Q02156).
T2 sequence (Q02156 whole entry): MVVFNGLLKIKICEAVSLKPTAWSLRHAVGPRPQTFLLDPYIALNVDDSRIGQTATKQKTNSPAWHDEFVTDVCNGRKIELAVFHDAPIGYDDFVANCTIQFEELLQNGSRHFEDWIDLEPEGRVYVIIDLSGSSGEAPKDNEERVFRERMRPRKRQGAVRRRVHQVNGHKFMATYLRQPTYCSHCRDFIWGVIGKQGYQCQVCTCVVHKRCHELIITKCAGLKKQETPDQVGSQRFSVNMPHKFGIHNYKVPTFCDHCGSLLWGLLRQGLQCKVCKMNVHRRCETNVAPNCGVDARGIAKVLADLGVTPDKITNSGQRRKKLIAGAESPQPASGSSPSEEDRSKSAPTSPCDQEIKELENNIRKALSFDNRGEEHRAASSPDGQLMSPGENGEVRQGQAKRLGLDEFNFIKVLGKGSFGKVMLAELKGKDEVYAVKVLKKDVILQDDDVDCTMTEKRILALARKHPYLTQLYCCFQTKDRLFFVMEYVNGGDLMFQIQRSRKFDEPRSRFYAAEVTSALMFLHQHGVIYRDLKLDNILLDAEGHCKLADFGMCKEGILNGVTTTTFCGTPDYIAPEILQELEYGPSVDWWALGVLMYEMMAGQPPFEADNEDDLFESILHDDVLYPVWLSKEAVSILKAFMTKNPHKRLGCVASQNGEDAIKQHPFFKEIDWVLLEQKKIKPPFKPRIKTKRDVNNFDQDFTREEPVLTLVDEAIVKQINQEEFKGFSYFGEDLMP
The experiment in a line: Displacement of [3H]PDBu from full length recombinant human PKCepsilon expressed in baculovirus expression system after 5 mins by scintillation counting. The method, boiled down: (§1)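 Competition of [3H]PDBu binding by polyethylene glycol precipitation, with 100 µg/ml phosphatidylserine and ≤0.003% Triton X-100, 5 min at 37 °C. Proteins: full-length purified human PKCα, PKCε; full-length RasGRP1; MBP-RasGRP3 from E. coli BL21(DE3) induced with 0.3 mM IPTG 6 h at room temperature. Ki mean ± SEM of ≥2 experiments, triplicate points.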
On the technique in general: Displacement assays read how much labelled ligand stays bound in the presence of the test substance.

Test [6] has as its target T1, Ras guanyl-releasing protein 3. The experiment in a line: Displacement of [3H]PDBu from full length MBP-tagged human RasGRP3 expressed in Escherichia coli BL21 (DE3) after 5 mins by scintillation counting. The method, boiled down: as §1
For test [7], the target named is Protein kinase C alpha type (Homo sapiens, UniProt P17252). The test is described as follows: Displacement of [3H]PDBu from full length recombinant human PKCalpha expressed in baculovirus expression system after 5 mins by scintillation counting. The method, boiled down: as §1

Chain of Protein kinase C delta type (Q05655 whole entry): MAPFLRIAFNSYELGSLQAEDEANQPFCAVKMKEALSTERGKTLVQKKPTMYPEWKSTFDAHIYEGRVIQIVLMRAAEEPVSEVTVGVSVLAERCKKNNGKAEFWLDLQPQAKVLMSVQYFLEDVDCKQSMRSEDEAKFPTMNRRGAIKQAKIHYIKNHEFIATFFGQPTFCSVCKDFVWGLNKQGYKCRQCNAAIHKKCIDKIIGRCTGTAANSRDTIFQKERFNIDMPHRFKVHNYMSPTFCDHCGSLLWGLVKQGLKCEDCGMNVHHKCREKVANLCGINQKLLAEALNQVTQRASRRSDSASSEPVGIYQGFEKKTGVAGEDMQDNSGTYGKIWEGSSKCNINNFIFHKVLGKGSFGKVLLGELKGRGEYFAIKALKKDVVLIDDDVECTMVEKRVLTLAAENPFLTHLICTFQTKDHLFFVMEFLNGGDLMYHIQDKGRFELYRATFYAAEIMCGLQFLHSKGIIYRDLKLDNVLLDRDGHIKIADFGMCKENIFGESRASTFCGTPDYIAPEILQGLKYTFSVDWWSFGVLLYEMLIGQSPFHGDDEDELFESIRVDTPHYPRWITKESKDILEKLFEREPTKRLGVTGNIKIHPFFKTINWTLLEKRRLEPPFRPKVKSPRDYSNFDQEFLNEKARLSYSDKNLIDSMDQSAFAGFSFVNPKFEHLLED

As for `CCCCCCCCCCCCCC(=O)O[C@@H]1[C@@H](C)[C@@]2(O)[C@@H](C=C(CO)C[C@]3(O)C(=O)C(C)=C[C@@H]23)[C@@H]2C(C)(C)[C@]12OC(C)=O` [PHORBOL MYRISTATE ACETATE], the Ratio EC50 in the test filed under Homo sapiens [1] was 3.5. The concentration giving a half-maximal response (EC50) in test [2] stood at 290 nM; in test [3], 82 nM.
Regarding `COc1ccc(C(=O)OCC2(CO)C/C(=C\c3ccc([N+](=O)[O-])cc3)C(=O)O2)cc1` (stereo not drawn), in the test listed under Homo sapiens [4], the Ratio Ki worked out at 20.
Turning to `CN(C)c1ccc(C(=O)OCC2(CO)C/C(=C\c3ccc([N+](=O)[O-])cc3)C(=O)O2)cc1` (stereo not drawn), the Ratio Ki in the test listed under Homo sapiens [4] is 90.
On to `Cn1cc(/C=C2\CC(CO)(COC(=O)C(C)(C)C)OC2=O)c2cc([N+](=O)[O-])ccc21` (stereo not drawn), for which the inhibition constant Ki in test [5] was above 30000 nM; in test [6], 3490 nM; in test [7], above 30000 nM.

As usually defined, the EC50 is the midpoint of the concentration-response curve. One may read the Ki as the dissociation constant of the complex between target and ligand, obtained from inhibition or displacement.
